According to ChEMBL document CHEMBL1795208 (J Med Chem, 2011):

Assays:
Assay type in all cases: functional, cell-based
MCF7 = assay: Antiproliferative activity against human MCF7 cells expressing estrogen receptor after 72 hrs by MTS/PMS assay; conditions: MCF7, 72 h
Summary of the method: (§1)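 Cells kept in Advanced DMEM/F12 (1:1) with non-essential amino acids, 2 mM L-glutamine, penicillin, streptomycin and 10% FBS at 37 °C, 5% CO2. Seeded at 2000/well, attached overnight. Compound added in DMSO across a concentration range (1% DMSO final) for 72 h. Viable cells read by MTS/PMS and normalized to 1% DMSO controls (100%). IC50 taken from separate triplicate experiments.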

SK-BR-3 = assay: Antiproliferative activity against human SKBR3 cells expressing HER2 after 72 hrs by MTS/PMS assay; conditions: SK-BR-3, 72 h; summary of the method: as §1
[1] = Antiproliferative activity against human androgen-dependent LNCaP-LN3 cells after 72 hrs by MTS/PMS assay; conditions: LNCaP-LN3, 72 h; summary of the method: as §1
[2] = Antiproliferative activity against human androgen-independent PC3MM2 cells after 72 hrs by MTS/PMS assay; conditions: PC3MM2, 72 h; summary of the method: as §1

SMILES	IC50 (MCF7) [µM]	IC50 (SK-BR-3) [µM]	IC50 [1] [µM]	IC50 [2] [µM]
CNC(=O)Oc1ccc2cc(NC(=O)c3ccc(OC)c(-c4cccc(OC)c4)c3)c(=O)oc2c1C	1.72	2.4	3.75	5.22
COc1cccc(-c2cc(C(=O)Nc3cc4cc(OC)c(OC(=O)N(C)C)c(C)c4oc3=O)ccc2OC)c1	34.4	6.17	12.8	4.04
COc1cccc(-c2cc(C(=O)Nc3cc4ccc(OP(=O)(OC)OC)c(C)c4oc3=O)ccc2OC)c1	> 100	> 100	3.65	> 100
COc1cccc(-c2cc(C(=O)Nc3cc4ccc(OP(=O)(OC)OC)c(OC)c4oc3=O)ccc2OC)c1	> 100	18.1	6.58	11.5
COc1cccc(-c2cc(C(=O)Nc3cc4ccc(OCC(O)CO)c(OC)c4oc3=O)ccc2OC)c1 (stereo unspecified)	> 50	> 50	0.96	1.66
COc1cccc(-c2cc(C(=O)Nc3cc4ccc(OS(C)(=O)=O)c(OC)c4oc3=O)ccc2OC)c1	> 100	> 100	0.87	–
COc1cccc(-c2cc(C(=O)Nc3cc4ccc(O[C@H]5OCC[C@H]5O)c(C)c4oc3=O)ccc2OC)c1	> 100	> 100	5.34	–
COc1cccc(-c2cc(C(=O)Nc3cc4ccc(OC5C=CCN(C(C)=O)C5)c(C)c4oc3=O)ccc2OC)c1 (stereo unspecified)	> 50	> 50	0.9	3.73
CNC(=O)Oc1ccc2cc(NC(=O)c3ccc(OC)c(-c4cccc(OC)c4)c3)c(=O)oc2c1OC	6.54	> 100	2.37	1.68
COc1cccc(-c2cc(C(=O)Nc3cc4cc(OC)c(OS(C)(=O)=O)c(C)c4oc3=O)ccc2OC)c1	> 100	> 100	> 100	–
COc1cccc(-c2cc(C(=O)Nc3cc4ccc(OS(=O)(=O)c5ccc(C)cc5)c(OC)c4oc3=O)ccc2OC)c1	> 100	> 100	0.11	–
COc1cccc(-c2cc(C(=O)Nc3cc4cc(OC)c(OS(=O)(=O)c5ccc(C)cc5)c(C)c4oc3=O)ccc2OC)c1	> 100	> 100	–	> 100

Now from value to compound, other results behind:

IC50 (MCF7) [µM]	IC50 (SK-BR-3) [µM]	SMILES	IC50 [1] [µM]	IC50 [2] [µM]
0.5	0.6	COc1cccc(-c2cc(C(=O)Nc3cc4ccc(OCCCN(C)C)c(C)c4oc3=O)ccc2OC)c1	37.5	12.8
1.85	3.92	COc1cccc(-c2cc(C(=O)Nc3cc4ccc(OC5CN(C)C[C@@H](O)[C@H]5O)c(C)c4oc3=O)ccc2OC)c1 (stereo partly specified)	0.59	2.99
8.85	7.33	COc1cccc(-c2cc(C(=O)Nc3cc4ccc(OS(C)(=O)=O)c(C)c4oc3=O)ccc2OC)c1	20	> 100
11.2	9.28	COc1cccc(-c2cc(C(=O)Nc3cc4ccc(O[C@@H]5C[C@H](O)CCO5)c(C)c4oc3=O)ccc2OC)c1	8.56	–
3.08	1.77	COc1cccc(-c2cc(C(=O)Nc3cc4ccc(OCCN(C)C)c(OC)c4oc3=O)ccc2OC)c1	5.22	6.2
1.86	2.58	COc1c(OC2CCN(C)CC2)ccc2cc(NC(=O)c3cc4ccccc4[nH]3)c(=O)oc12	12.6	7.93
1.5	5.72	COc1cccc(-c2cc(C(=O)Nc3cc4cc(OC)c(OC(C)=O)c(C)c4oc3=O)ccc2OC)c1	1.05	1.69
95.8	8.75	COc1cccc(-c2cc(C(=O)Nc3cc4ccc(O[C@H]5C[C@H](O)CCO5)c(OC)c4oc3=O)ccc2OC)c1	11.5	–
1.54	0.92	COc1c(OC2CCN(C)CC2)ccc2cc(NC(=O)c3ccc(O)c(CC=C(C)C)c3)c(=O)oc12	–	3.53
